Our source for the Activity and IC50 values is ChEMBL document CHEMBL2146402, “Cytotoxic lignans from fruits of Cleistanthus indochinensis: synthesis of cleistantoxin derivatives” (J Nat Prod, 2012).

Holding throughout (format): functional, cell-based
Assay [1] relates to KB. The assay can be described thus: Cytotoxicity against human KB cells at 100 ug/mL after 72 hrs by neutral red assay.
Assay [2] relates to KB. The assay can be described thus: Cytotoxicity against human KB cells after 72 hrs by neutral red assay. A digest of the protocol: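 KB human nasopharynx carcinoma cells grown in D-MEM with 10% fetal calf serum, 2 mM L-glutamine, penicillin G, streptomycin and gentamicin. Seeded at 3 × 10³ cells/mL and exposed to compounds (stocks in DMSO/H₂O 1:9) for 72 h at 37 °C in air/CO₂ 95:5. Living cells stained with neutral red, OD read at 540 nm. IC50 is the concentration reducing growth to 50% of control. Taxotere reference.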

For another assay, the system named is HT-29. The assay can be described thus: Cytotoxicity against human HT-29 cells.
A further assay deals with MCF7. Nature of the assay: Cytotoxicity against human MCF7 cells.
Assay [3] in a line: Cytotoxicity against human MCF7/R cells. Particulars: MCF7R.

Active and inactive are the calls of the source. The rule behind the calls is not given here.

As for `COc1c2c(cc3c1[C@H]1C(=O)OC[C@H]1[C@H](C(=O)NCc1ccc(Cl)c(Cl)c1)[C@@H]3c1ccc3c(c1)OCO3)OCO2`, in the assay on KB [1], the result was inactive.

For the molecule `COc1c2c(cc3c1[C@H]1C(=O)OC[C@H]1[C@H](C(=O)NC1CCCCCC1)[C@@H]3c1ccc3c(c1)OCO3)OCO2`, in the assay with KB [2], the IC50 (usually the point on the concentration scale where inhibition reaches its midpoint) stood at 26 µg/mL.

Consider `COc1c2c(cc3c1[C@@H](C#N)[C@H]1COC(=O)[C@@H]1[C@@H]3c1ccc3c(c1)OCO3)OCO2`, for which the IC50 in the assay on KB [2] was found to be 1.2 µg/mL. Turning to `COc1c2c(cc3c1[C@H]1C(=O)OC[C@H]1[C@H](C(=O)NCc1ccc(F)cc1)[C@@H]3c1ccc3c(c1)OCO3)OCO2`, in the assay on KB [1], the result was inactive.

With `COc1c2c(cc3c1[C@H]1C(=O)OC[C@H]1[C@H](C(=O)n1ccnc1)[C@@H]3c1ccc3c(c1)OCO3)OCO2`, the result with KB [1] was inactive. As for `COc1c2c(cc3c1[C@H]1C(=O)OC[C@H]1[C@H](C(=O)N(Cc1ccccc1)Cc1ccccc1)[C@@H]3c1ccc3c(c1)OCO3)OCO2`, the result in the assay on KB [1] was inactive.

Turning to `COc1c2c(cc3c1[C@H](O)[C@H]1COC(=O)[C@@H]1[C@@H]3c1ccc3c(c1)OCO3)OCO2` [CLEISTANTOXIN], the concentration for half-maximal inhibition (IC50) with HT-29 was 35 nM; with KB [2], 22 nM; in the assay with MCF7, 36 nM; in assay [3], 14 nM. `COc1c2c(cc3c1[C@@H]1OC(=O)[C@H]([C@@H]3c3ccc4c(c3)OCO4)[C@@H]1CO)OCO2` [NEOCLEISTANTOXIN] came in with an IC50 with KB [2] of 1400 nM. `COc1c2c(cc3c1[C@H]1C(=O)OC[C@H]1[C@H](C(=O)N1CCCCC1)[C@@H]3c1ccc3c(c1)OCO3)OCO2` had an IC50 with KB [2] of 42 µg/mL.

Turning to `COc1c2c(cc3c1[C@H]1C(=O)OC[C@H]1[C@H](C(=O)NC1CCCC1)[C@@H]3c1ccc3c(c1)OCO3)OCO2`, the result with KB [1] was inactive.

As for `COc1c2c(cc3c1[C@H]1C(=O)OC[C@H]1[C@H](C(=O)NCc1ccco1)[C@@H]3c1ccc3c(c1)OCO3)OCO2`, the result with KB [1] was inactive. On the same count and under the same terms, next, `COc1c2c(cc3c1[C@H]1C(=O)OC[C@H]1[C@H](C(=O)O)[C@@H]3c1ccc3c(c1)OCO3)OCO2`: “inactive”.
